From PMC4822498 (Journal of pharmaceutical sciences, 2015)
Converted amounts (≈) assume the structure as drawn.

Tests used:
[1] = In vitro release study from IVR segments with release modelling; format: physicochemical
HIV-1IIIB = test: Cytopathic effects; format: cell-based
HIV-1ZA/97/009 = test: Anti-HIV assay in fresh human PBMCs; format: cell-based
HIV-1RF = test: Inhibition of cell to cell virus transmission assay; format: cell-based
[2] = Determination of aqueous solubility; format: physicochemical; conditions: DDI water, 37°C
Summary of the method: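 Saturated solution of test compound in 18 MΩ DDI water, shaken at 250 rpm at 37°C. Aliquots at time zero, 24 h and 48 h were filtered through 0.2 µm nylon and stored at −80°C before analysis.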

[3] = Chemical stability of the analogues in aqueous solution at pH 4.0 and 5.0; format: physicochemical
Summary of the method: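 Test compound prepared as 50 µM stock solutions in 10 mM acetate buffer (pH 4.0 and 5.0) and held at 40°C/75% RH. Aliquots were taken at 0, 1, 2 and 4 weeks; time-zero samples (n=3) were stored at −80°C. Drug content was measured by HPLC with norethindrone internal standard (LOQ 18.0 pmol). k = −2.303 × slope of a linear regression of log concentration vs time (first order).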

Question: For Cc1cc(C)cc(C(=O)c2c(C(C)C)c(=O)[nH]c(=O)n2CC2CC2)c1 [IQP-0528, 1-cyclopropylmethyl-6-(3,5-dimethyl-benzoyl)-5-isopropyl-1H-pyrimidine-2,4-dione], which diffusivity ([1]; IQP-0528 single agent IVR) is on record?
Answer: The diffusivity was 3.9 ± 0.4 × 10^−10 cm^2/s.

Question: What about the “release of IQP-0528 relative to SAMT-10 by mass” value ([1]; combination IVR) of the same molecule?
Answer: The value was ~3.5 times.

Question: And the diffusivity ([1]; combination IVR, in presence of 8% SAMT-10)?
Answer: Its diffusivity is 2.8 ± 0.8 × 10^−10 cm^2/s.

Question: What about the “decrease of diffusivity in the presence of 8% SAMT-10” value ([1]; combination vs single agent IVR) of the same molecule?
Answer: Its value is 27%.

Question: What about the cumulative release ([1]; from combination IVR, 30 days, scaled to full IVR) of the same molecule?
Answer: The cumulative release was 86 ± 13 mg/IVR.

Question: And the EC95 (HIV-1IIIB; CEM-SS/HIV-1IIIB)?
Answer: The EC95 was 8 nM.

Question: What about the EC50 (HIV-1IIIB; Human immunodeficiency virus 1, CEM-SS) of the same molecule?
Answer: The EC50 was 2 nM.

Question: What about the EC50 (HIV-1ZA/97/009; Human immunodeficiency virus 1, PBMC, in Homo sapiens) of the same molecule?
Answer: The EC50 was 6 nM.

Question: What about the EC95 (HIV-1ZA/97/009; PBMCs/HIV-1ZA/97/009) of the same molecule?
Answer: The EC95 was 0.019 µM.

Question: What about the EC95 (HIV-1RF; HIV-1RF Cell to Cell Transmission) of the same molecule?
Answer: Its EC95 is 0.085 µM.

Question: And the EC50 (HIV-1RF; Human immunodeficiency virus 1)?
Answer: The EC50 was 6 nM.

Question: With NC(=O)CCNC(=O)c1ccccc1SC(=O)c1ccccc1 [SAMT-08] as the molecule, how does the water solubility [2] read?
Answer: The water solubility was 2377.6 ± 27.8 µM (≈ 781 µg/mL).

Question: And the “concentration remaining in aqueous solution” value (from here on “concentration remaining”) ([3]; pH 4.0, 40°C/75% RH, 0 weeks)?
Answer: Its value is 46.5 ± 0.1 pmol/µL.

Question: What about the “concentration remaining” value ([3]; pH 4.0, 40°C/75% RH, 1 week) of the same molecule?
Answer: Its value is 40.9 ± 0.1 pmol/µL.

Question: What about the “concentration remaining” value ([3]; pH 4.0, 40°C/75% RH, 2 weeks) of the same molecule?
Answer: The value was 35.1 ± 0.5 pmol/µL.

Question: And the “concentration remaining” value ([3]; pH 4.0, 40°C/75% RH, 4 weeks, ND = Not Detected)?
Answer: Its value is 26.8 ± 0.2 pmol/µL.

Question: And the “Degradation rate constant (k)” value ([3]; pH 4.0, first order)?
Answer: The value was 2.3 10^−7 sec^−1.

Question: And the “concentration remaining” value ([3]; pH 5.0, 40°C/75% RH, 0 weeks)?
Answer: Its value is 68.6 ± 0.2 pmol/µL.

Question: And the “concentration remaining” value ([3]; pH 5.0, 40°C/75% RH, 1 week)?
Answer: The value was 57.3 ± 0.6 pmol/µL.

Question: And the “concentration remaining” value ([3]; pH 5.0, 40°C/75% RH, 2 weeks)?
Answer: The value was 49.0 ± 1.8 pmol/µL.

Question: And the “concentration remaining” value ([3]; pH 5.0, 40°C/75% RH, 4 weeks, ND = Not Detected)?
Answer: The value was 36 ± 1.43 pmol/µL.

Question: What about the “Degradation rate constant (k)” value ([3]; pH 5.0, first order) of the same molecule?
Answer: Its value is 2.3 10^−7 sec^−1.
